A short description of test [1]: inhibitors of TNFa-induced NFkB p65 translocation, primary screen, imaging, HUVEC, MLSMR starter and 10KST1 sets (AID 438;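 active means inhibition above 20% together with a positive visual image hit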;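 further: compound added about 3h40 before a 20 min TNFalpha stimulation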;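 on inhibition: signal is the nuclear over cytoplasmic p65 intensity ratio per well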). The following applies: HUVEC TNFa-induced p65 nuclear translocation; cell count: measured here: nuclei count (cytotoxicity indicator), at 2.08 µM; inhibition: at 2 µM, stronger effect = higher value, 0% TNFa-plus-vehicle, 100% no-TNFa wells.
Test [2] is described as follows: endothelial E-selectin expression blockers – imaging, HUVEC, immunofluorescence, MLSMR starter and 10KST1 sets, primary screen (AID 487;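 active means visually confirmed hit in the image check and inhibition above 20%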;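 on inhibition: signal is fraction of cell area covered by stained E-selectin grains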;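 on nuclei count: 100% = median nuclei count of all wells on the same plate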). The following applies: HUVEC TNFalpha-induced E-selectin immunofluorescence imaging, at 2 µM; inhibition: stronger effect = higher value; nuclei count: measured here: cell number, toxicity.
A short description of test [3]: Primary imaging screen for DUSP6 inhibitors that restore phospho-Erk in transfected HeLa cells, chemical complementation (AID 609;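 active means compounds giving at least 50% inhibition in the cell-based MKP-3 phosphatase rescue imaging test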;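 on inhibition: phospho-Erk level distribution per well compared with pooled transfected vehicle control wells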). The note with it: HeLa MKP-3 transfected, phospho-Erk imaging KS statistic, at 10 µM, cells stimulated with TPA for 15 min.
Test [4] addresses Dual specificity protein phosphatase 6 (Homo sapiens) (UniProt Q16828). The description is as above. The following applies: HeLa MKP-3 transfected, phospho-Erk imaging KS statistic; at 10 µM; stronger effect = higher value; cells stimulated with TPA for 15 min.
Test [5] deals with Voltage-gated potassium channel subunit beta-2 (Rattus norvegicus) (UniProt P62483). Briefly: inhibitors of rat Kvbeta2 reductase activity – biochemical, NADPH fluorescence, primary screen (AID 622;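 active means fluorescence slope higher than the sample average by over 3 SD, cut at about -0.22 in these data, passing the limit was not always enough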;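 further: slope of raw intensity against log time taken from 70 to 1610 s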). The note with it: recombinant KvBeta, 4-cyanobenzaldehyde reduction, at 10 µM, stronger effect = higher value.
Test [6] shares this target. Put plainly: enhancers of rat Kvbeta2 NADPH turnover – biochemical, NADPH fluorescence, primary screen (AID 623;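 active means NADPH fluorescence slope more negative than the mean of all samples by about 3 SD, 99.7% confidence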;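 further: fluorescence intensity change per second fitted from 20 to 320 s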). The following applies: Recombinant KvBeta, NADPH fluorescence decrease slope, 10 min; at 10 µM; stronger effect = lower value.
Test [7] has as its target Muscarinic acetylcholine receptor M4 (Homo sapiens) (UniProt P08173). Put plainly: M4-linked GIRK flux change, two-sided – cell-based, HEK293 M4/GIRK, thallium flux, BTC-AM, M4 allosteric agonist project, primary screen (AID 625;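 active means fluorescence slope after compound addition differing from the mean of all tested samples at 99.7% confidence, mostly higher but some lower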;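 further: thallium influx through GIRK channels coupled to M4 in HEK293 cells with BTC-AM dye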). The following applies: at 10 µM, actives lie on both sides. In a few lines: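 Material: HEK293 cells with M4 receptor and GIRK channels; Times: cells overnight at 37 °C, BTC-AM loading 1 h, reads 2 min total; Technique: kinetic BTC-AM fluorescence sampled at 1 Hz, 10 s pre-addition baseline; Read-out basis: slope over 15–24 s of trace normalized to starting intensity; Controls: carbachol positive, DMSO negative.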

A short description of test [8]: inhibitors of larval lipid processing in zebrafish, primary screen, whole organism, PED6 fluorescence, gall bladder and intestine (AID 686;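 active means a full or partial loss of lipid-probe fluorescence in the fish gall bladder, intestine or both, judged by eye; inactive means no fluorescence loss, or compound toxic to the fish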;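 further: larvae 5 to 7 days old with five fish per well; signal comes from phospholipase A2 cleavage of quenched PED6 carried via bile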). The note with it: Zebrafish larvae PED6 lipid processing, fluorescence scoring; screened at 20 µM (by protocol). In a few lines:
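Incubation: overnight exposure of larvae to compound plus PED6 / Test system: live zebrafish larvae aged 5-7 days, whole organism / Amount: 5 larvae per well / Read-out basis: visual per-well fluorescence inhibition score / Signal: visual fluorescence microscopy scoring of gall bladder, gut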

A short description of test [9]: loss of swimming-algae plug formation – whole organism, Chlamydomonas reinhardtii, WT vs cilia-less mutant, absorbance, 96-well, primary screen (AID 463189).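 Further: 0% = wild type cc124 cells in DMSO and 100% = ciliumless bld1 mutant cells.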 The following applies: Chlamydomonas reinhardtii gravitaxis, OD600 absorbance, 2 days; at 10 µM; stronger effect = higher value.
The mark [10] stands for this setting: measured here: cell density z-score.
[11] abbreviates: measured here: nuclear c-Myc green intensity z-score.
Setting [12] is: measured here: nuclear pErk red intensity z-score, stronger effect = higher value.

Calls of active or inactive are those of the source.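 How the source made its calls, unless noted: active means inhibition at or above 50% relative to wild type and mutant plate controls; inactive means inhibition below 50%.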

Muscarinic acetylcholine receptor M4 (Homo sapiens), sequence (P08173 whole entry, looked up): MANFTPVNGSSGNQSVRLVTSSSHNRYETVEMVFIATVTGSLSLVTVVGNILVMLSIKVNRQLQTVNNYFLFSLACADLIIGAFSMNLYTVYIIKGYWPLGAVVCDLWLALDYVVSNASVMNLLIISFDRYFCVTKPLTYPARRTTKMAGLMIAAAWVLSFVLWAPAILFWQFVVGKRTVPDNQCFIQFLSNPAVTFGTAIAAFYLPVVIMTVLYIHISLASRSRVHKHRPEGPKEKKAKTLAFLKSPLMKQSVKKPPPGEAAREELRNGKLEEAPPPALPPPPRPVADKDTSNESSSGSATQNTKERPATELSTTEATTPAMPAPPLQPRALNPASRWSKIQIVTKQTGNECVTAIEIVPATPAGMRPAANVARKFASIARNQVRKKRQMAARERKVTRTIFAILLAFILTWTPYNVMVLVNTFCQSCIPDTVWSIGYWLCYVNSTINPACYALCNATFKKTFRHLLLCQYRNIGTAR
Voltage-gated potassium channel subunit beta-2 (Rattus norvegicus), sequence (P62483 whole entry, looked up): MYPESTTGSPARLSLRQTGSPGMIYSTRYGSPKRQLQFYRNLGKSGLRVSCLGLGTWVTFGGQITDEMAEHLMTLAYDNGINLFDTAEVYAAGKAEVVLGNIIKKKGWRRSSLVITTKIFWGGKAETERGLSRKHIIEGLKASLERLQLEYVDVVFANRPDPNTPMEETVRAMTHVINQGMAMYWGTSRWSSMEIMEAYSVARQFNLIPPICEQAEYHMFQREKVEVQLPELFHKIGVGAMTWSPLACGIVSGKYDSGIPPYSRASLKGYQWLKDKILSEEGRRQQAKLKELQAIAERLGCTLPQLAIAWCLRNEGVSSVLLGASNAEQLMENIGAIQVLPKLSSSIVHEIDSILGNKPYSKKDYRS
Dual specificity protein phosphatase 6 (Homo sapiens), sequence (Q16828 whole entry, looked up): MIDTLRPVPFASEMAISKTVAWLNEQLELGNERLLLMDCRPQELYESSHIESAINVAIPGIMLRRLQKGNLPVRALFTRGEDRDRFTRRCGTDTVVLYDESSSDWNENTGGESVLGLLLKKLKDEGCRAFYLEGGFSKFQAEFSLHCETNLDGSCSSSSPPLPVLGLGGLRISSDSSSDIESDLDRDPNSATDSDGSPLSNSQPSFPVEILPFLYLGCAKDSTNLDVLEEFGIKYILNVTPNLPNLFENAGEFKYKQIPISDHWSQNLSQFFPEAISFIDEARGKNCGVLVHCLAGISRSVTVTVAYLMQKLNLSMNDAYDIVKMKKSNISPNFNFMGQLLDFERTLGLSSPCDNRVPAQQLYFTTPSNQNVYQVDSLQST

As to `Cc1cc(C(=O)O)c(CSc2ncn[nH]2)o1`, in test [1], the cell count stood at 652. Further, the inhibition was -7.4% (inactive) in test [1], -48.6% (inactive) in test [2], -5.81% (inactive) in test [4] and -11% (inactive) in test [9]. This molecule yielded a nuclei count in test [2] of 174%. For the same molecule, the z-score in test [3] (setting [10]) is -1.18; in test [3] (setting [11]), 1.91; in [3] (setting [12]), 1.7. For the same molecule, the figures for the fluorescence slope in test [5] and in [7] were -0.455 (inactive) and 0.0045 (inactive), respectively. Moreover, the NADPH fluorescence slope in test [6] is -0.000158 (inactive). The molecule was called inactive in test [8].
Consider `Cc1nn2cnc3sc4c(c3c2nc1=O)CCCC4`, for which the cell count in test [1] is 535. In addition, the inhibition is -9.5% (inactive) in test [1], -186% (inactive) in test [2], 13.9% (inactive) in [4] and 19.9% (inactive) in test [9]. The molecule also showed a nuclei count in test [2] of 145%. Further, the z-score is 0.522 in test [3] (setting [10]), -0.702 in test [3] (setting [11]) and -1.01 in test [3] (setting [12]). In addition, the fluorescence slope was -0.364 (inactive) in test [5] and 0.00519 (inactive) in test [7]. Also, the NADPH fluorescence slope in test [6] was -2.5e-05 (inactive). In [8], the molecule was classed as inactive.
For `COc1ccc2c(c1OC)C(=O)OC2c1c(O)nc(SC)n(-c2ccccc2)c1=O` (centres undefined), the cell count in test [1] stood at 494. Besides, the inhibition in test [1] was 4.1% (inactive); in test [2] it was -192% (inactive); in [4], 29.7% (inactive); in test [9], -18.2% (inactive). Moreover, the nuclei count in test [2] was 115%. In addition, the z-score was 1.24 in [3] (setting [10]), 1.53 in test [3] (setting [11]) and -0.802 in test [3] (setting [12]). The fluorescence slope in [5] was -0.39 (inactive); in test [7] it was 0.00866 (inactive). Besides, the NADPH fluorescence slope in test [6] is -6.5e-05 (inactive). For the same molecule, the result in test [8] was inactive.
`CCCN(CCC)c1nc2ccccc2nc1C(C#N)C(=O)OC(C)COC` (centres undefined): in [1], the cell count came out at 586. Also, the inhibition in test [1] was -26.5% (inactive); in test [2] it was 1.8% (inactive); in [4], -12.6% (inactive); in test [9], 26.1% (inactive). This molecule also showed a nuclei count in test [2] of 174%. The results for the z-score in [3] (setting [10]), in [3] (setting [11]) and in test [3] (setting [12]) were 0.238, 0.588 and 0.413, respectively. The fluorescence slope in test [5] is -0.408 (inactive); in test [7], 0.00444 (inactive). Besides, the NADPH fluorescence slope in test [6] was -7.9e-05 (inactive). Also, the call in test [8] was inactive.
Consider `O=C1c2ccccc2C(=O)N1CC1c2ccccc2CCN1C(=O)N1CCOCC1` (centres undefined), for which the cell count in test [1] amounted to 775. In addition, the inhibition in test [1] is -4.1% (inactive); in [2] it was -16.4% (inactive); in [4], 1.98% (inactive); in test [9], -3.71% (inactive). This molecule also registered a nuclei count in test [2] of 202%. The z-score in test [3] (setting [10]) was 0.51; in [3] (setting [11]), 1.63; in test [3] (setting [12]), 0.969. The fluorescence slope in test [5] is -0.485 (inactive); in [7] it was 0.0053 (inactive). Moreover, the NADPH fluorescence slope in [6] is -4.9e-05 (inactive). Moreover, in [8], the call was inactive.
As for `CCN(CC)C(=O)C1CCN(c2ncnc3c2cnn3-c2ccc(C)cc2C)CC1`, the cell count in test [1] stood at 622. Besides, the inhibition was -8.2% (inactive) in [1], -52.3% (inactive) in test [2], 11.4% (inactive) in [4] and 27.9% (inactive) in test [9]. The same molecule returned a nuclei count in [2] of 178%. Moreover, the z-score was 1.38 in [3] (setting [10]), -1.28 in test [3] (setting [11]) and 0.399 in test [3] (setting [12]). Besides, the fluorescence slope in test [5] was -0.416 (inactive); in [7] it was 0.00727 (inactive). In addition, the NADPH fluorescence slope in test [6] is -4.9e-05 (inactive). Besides, the molecule was called inactive in test [8].
Turning to `CCN(CC)CCCN1C(=O)C(=O)/C(=C(/O)c2ccc3c(c2)CC(C)O3)C1c1ccncc1` (centres undefined), the cell count in test [1] stood at 613. For the same molecule, the inhibition in test [1] was -2.6% (inactive); in test [2], -3.9% (inactive); in [4] it was 19.4% (inactive); in [9], 17% (inactive). In addition, in test [2], the nuclei count was 154%. In addition, the results for the z-score in test [3] (setting [10]), in test [3] (setting [11]) and in test [3] (setting [12]) were 1.2, -0.776 and -1.04, respectively. Also, the fluorescence slope in test [5] was -0.478 (inactive); in test [7], 0.00593 (inactive). In addition, the NADPH fluorescence slope in test [6] was -4.1e-05 (inactive). Also, in [8], the molecule was called inactive.
`CC(=O)N1CCN(C2c3cccc4cccc(c34)C2NS(=O)(=O)c2ccccc2)CC1` (centres undefined): the cell count in [1] is 507. Moreover, the inhibition in [1] was -0.3% (inactive); in test [2], -19.2% (inactive); in test [4], 33.3% (inactive); in test [9], 30.1% (inactive). The molecule further showed a nuclei count in test [2] of 101%. In addition, the z-score in test [3] (setting [10]) is 1.9; in test [3] (setting [11]) it was -1.56; in test [3] (setting [12]), -0.633. Further, the figures for the fluorescence slope in test [5] and in test [7] were -0.462 (inactive) and 0.00522 (inactive), respectively. The NADPH fluorescence slope in [6] is -4.4e-05 (inactive). Besides, the molecule was classed as inactive in test [8].
With `COc1ccccc1NC(=O)Nc1nnc(C(C)C)s1`, the cell count in [1] was found to be 702. Also, the inhibition was -3.3% (inactive) in test [1], -24.3% (inactive) in test [2], -5.81% (inactive) in test [4] and 3.73% (inactive) in [9]. This molecule also registered a nuclei count in test [2] of 157%. The values for the z-score in test [3] (setting [10]), in test [3] (setting [11]) and in test [3] (setting [12]) were -0.239, -0.311 and 0.0371, respectively. Also, the fluorescence slope was -0.476 (inactive) in test [5] and 0.00885 (inactive) in test [7]. In [6], the NADPH fluorescence slope was -1.2e-05 (inactive). Moreover, the result in test [8] was inactive.
On to `O=C(Nc1ccccn1)c1ccc(=O)[nH]n1`, for which, in [1], the cell count was determined as 634. The inhibition in test [1] is 4.2% (inactive); in test [2], -92.2% (inactive); in [4], 6.51% (inactive); in [9] it was 20.6% (inactive). Moreover, the nuclei count in test [2] was 134%. Besides, the values for the z-score in [3] (setting [10]), in test [3] (setting [11]) and in test [3] (setting [12]) were 0.857, -1.57 and -0.248, respectively. Further, the fluorescence slope in [5] is -0.475 (inactive); in [7] it was 0.00627 (inactive). In test [6], the NADPH fluorescence slope was -0.0002 (inactive). In addition, the molecule was called inactive in test [8].
As to `COCCn1c(SCc2c(F)cccc2Cl)nc2c1c(=O)[nH]c(=O)n2C`, the cell count in [1] was 654. In addition, the inhibition in [1] was 3.4% (inactive); in test [2], -11.2% (inactive); in test [4], 40.7% (inactive); in test [9], 15.2% (inactive). Besides, the nuclei count in test [2] turned out to be 115%. Also, the z-score in [3] (setting [10]) is 1.7; in test [3] (setting [11]) it was -2.3; in test [3] (setting [12]), -0.397. The fluorescence slope was -0.44 (inactive) in test [5] and 0.00509 (inactive) in test [7]. Further, the NADPH fluorescence slope in test [6] was -5.5e-05 (inactive). Moreover, in [8], the result was inactive.
Turning to `COc1cccc(CNc2ncc(Br)cc2Br)c1O`, the cell count in [1] was determined as 474. Moreover, the inhibition in [1] was -5.4% (inactive); in test [2] it was -263% (inactive); in test [4], -5.62% (inactive); in test [9] it was 5.51% (inactive). Further, in test [2], the nuclei count was found to be 170%. For the same molecule, the z-score was -1.34 in test [3] (setting [10]), 0.935 in test [3] (setting [11]) and 2.04 in test [3] (setting [12]). The fluorescence slope in [5] was -0.439 (inactive); in test [7], 0.0052 (inactive). In addition, the NADPH fluorescence slope in [6] is -4.8e-05 (inactive). The result in test [8] was inactive.
Regarding `COc1ccc(/C(O)=C2/C(=O)C(=O)N(CCN3CCOCC3)C2c2cccnc2)cc1OC` (centres undefined), in test [1], the cell count worked out at 364. Further, the inhibition was -4.2% (inactive) in test [1], -126% (inactive) in test [2], 11.9% (inactive) in test [4] and -1.91% (inactive) in test [9]. The same molecule had a nuclei count in [2] of 151%. In addition, the z-score in [3] (setting [10]) is -0.575; in [3] (setting [11]), 1.61; in [3] (setting [12]), -0.594. The values for the fluorescence slope in [5] and in [7] were -0.486 (inactive) and 0.00405 (inactive), respectively. The NADPH fluorescence slope in test [6] was -4.1e-05 (inactive). The molecule was classed as inactive in test [8].

Source of the values: PubChem BioAssay.
